These results are taken from ChEMBL document CHEMBL3992520, “Development of the First Two-Pore Domain Potassium Channel TWIK-Related K+ Channel 1-Selective Agonist Possessing in Vivo Antinociceptive Activity” (J Med Chem, 2017).

Bounds are passed on as bounds.

The test system of data set [1] is Mus musculus. The data set can be described thus: Antinociceptive activity in CD1 mouse assessed as inhibition of acetic acid-induced writhes at 10 mg/kg, sc pretreated for 15 mins followed by acetic acid challenge measured within 20 mins relative to control. It is filed as functional. The essentials: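 Male CD1 mice (20-25 g), n=8 per group, dosed at 10 mg/kg s.c. or with vehicle (5% Tween 80 in 0.9% saline). Dosing was 15 min before i.p. 0.6% acetic acid (10 mL/kg). Abdominal writhes were counted for 20 min. Effect = (mean control writhes − mean test writhes)/mean control writhes ×100.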

Data set [2] relates to Mus musculus. The data set is described as follows: Antinociceptive activity in wild-type C57Bl/6J mouse assessed as increase in thermal-stimulus induced paw withdrawal latency at 60 mg/kg, sc measured after 30 mins by hot plate method relative to control. Format: functional. In outline:
(§1)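 TREK-1−/− and wild-type C57Bl/6J littermates came from heterozygous crosses, n=7. Dose was 60 mg/kg s.c. The 52 °C hotplate measured paw-lick latency, 30 s cut-off, with baseline from two stable pre-dose latencies.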

The target in data set [3] is T1, Potassium channel subfamily K member 2 (Homo sapiens) (UniProt O95069).
T1 sequence (whole entry): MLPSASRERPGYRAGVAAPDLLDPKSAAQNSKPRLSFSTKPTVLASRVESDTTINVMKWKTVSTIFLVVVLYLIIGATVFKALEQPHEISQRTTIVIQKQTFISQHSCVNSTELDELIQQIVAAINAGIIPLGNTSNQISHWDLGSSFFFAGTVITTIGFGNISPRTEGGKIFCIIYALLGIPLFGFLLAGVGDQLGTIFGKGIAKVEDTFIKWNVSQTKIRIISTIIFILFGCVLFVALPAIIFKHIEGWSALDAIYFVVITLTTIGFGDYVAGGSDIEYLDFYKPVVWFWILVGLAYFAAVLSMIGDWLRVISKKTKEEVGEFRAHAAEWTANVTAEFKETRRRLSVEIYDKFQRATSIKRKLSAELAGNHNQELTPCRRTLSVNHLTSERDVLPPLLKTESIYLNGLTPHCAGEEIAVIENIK
The data set is described as follows: Agonist activity at human TREK1 expressed in xenopus oocytes assessed as increase in K+ current at 20 uM measured at 0 mV by double microelectrode method relative to control. It is filed as cell-based.

Data set [4] relates to Mus musculus. The data set is described as follows: In vivo activation of TREK1 in C57Bl/6J mouse assessed as increase in thermal-stimulus induced paw withdrawal latency at 60 mg/kg, sc measured after 30 mins by hot plate method relative to control. Format: functional. In outline:
as §1

In data set [5] the test system is Mus musculus. The data set is described as follows: Antinociceptive activity in CD1 mouse assessed as increase in thermal-stimulus induced paw withdrawal latency at 60 mg/kg, sc measured after 30 mins by hot plate method relative to control. Format: functional. The essentials:
(§2)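 Male CD1 mice (20-25 g), n=8 per group, given 60 mg/kg s.c. After 5 min acclimatization on a plate at room temperature, mice were placed on a 52 °C hotplate. Latency to forepaw or hindpaw licking or hindpaw flicking was recorded, with a 30 s cut-off. Latency was taken after two consecutive stable baselines, then 30 and 45 min post-dose. Effect = (postdrug − predrug latency)/predrug latency ×100.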

Data set [6] concerns Liver. The data set can be described thus: Drug level in rat liver microsomes treated with at 40 mM (E)-ethyl 2-cyano-3-(furan-3-yl)acrylate measured after 24 hrs by HPLC analysis. Format: ADME, microsome. The note with it: 40000 µM. The essentials:
(§3)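 Incubation mix: rat liver microsomes (20 mg/mL stock), phosphate buffer pH 7.4 and NADPH (40 mM stock). Drug was added from a 40 mM DMSO stock. Samples were vortexed and incubated at 37 °C with stirring.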

The target of data set [7] is T1, Potassium channel subfamily K member 2 (Homo sapiens). The data set is described as follows: Agonist activity at human TREK1 expressed in HEK293 cells assessed as increase in K+ current at 100 uM measured at +60 mV by whole-cell patch clamp method relative to control. Format: cell-based. In outline:
(§4)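 Human TREK-1 (kcnk2) in pIRES2-eGFP was stably expressed in HEK-293 cells under G418 selection, and cells were used 4–48 h after plating. Bath (mM): 140 NaCl, 10 TEA-Cl, 5 KCl, 3 MgCl2, 1 CaCl2, 10 HEPES, pH 7.4. Pipette (mM): 155 KCl, 3 MgCl2, 5 EGTA, 10 HEPES, pH 7.2. Holding was −80 mV, with a step to −100 mV then a 400 ms ramp to +60 mV every 5 s. Read-out was the ratio Imax/I0 taken from I/V curves. Stocks were 20 mM in DMSO.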

Data set [8] concerns the target Potassium channel subfamily K member 9 (Homo sapiens) (UniProt Q9NPC2). The data set is described as follows: Agonist activity at TASK3 (unknown origin) expressed in HEK293 cells assessed as increase in K+ current at 100 uM measured at +60 mV by whole-cell patch clamp method relative to control. Format: cell-based.
Data set [9] deals with Mus musculus. The data set can be described thus: Antinociceptive activity in TREK1 deficient C57Bl/6J mouse assessed as increase in thermal-stimulus induced paw withdrawal latency at 60 mg/kg, sc measured after 30 mins by hot plate method relative to control. It is filed as functional. The essentials:
as §1

Data set [10] has as its system Mus musculus. The data set can be described thus: In vivo activation of TREK1 in C57Bl/6J mouse assessed as increase in thermal-stimulus induced paw withdrawal latency at 60 mg/kg, sc measured after 45 mins by hot plate method relative to control. Format: functional. The essentials: as §1
Data set [11] deals with T2, Potassium channel subfamily K member 4 (Homo sapiens) (UniProt Q9NYG8).
T2 sequence (whole entry): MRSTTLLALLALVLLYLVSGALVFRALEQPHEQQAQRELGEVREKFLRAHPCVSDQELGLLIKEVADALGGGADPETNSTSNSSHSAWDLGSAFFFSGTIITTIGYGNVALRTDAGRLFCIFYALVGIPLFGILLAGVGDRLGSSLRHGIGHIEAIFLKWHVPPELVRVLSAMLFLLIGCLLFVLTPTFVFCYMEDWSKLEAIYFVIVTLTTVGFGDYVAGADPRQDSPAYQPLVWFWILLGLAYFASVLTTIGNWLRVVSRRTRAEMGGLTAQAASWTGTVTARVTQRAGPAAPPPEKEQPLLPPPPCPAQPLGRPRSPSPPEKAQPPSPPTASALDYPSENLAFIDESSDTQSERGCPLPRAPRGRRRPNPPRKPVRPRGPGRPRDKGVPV
The data set can be described thus: Agonist activity at TRAAK (unknown origin) expressed in HEK293 cells assessed as increase in K+ current at 100 uM measured at +60 mV by whole-cell patch clamp method relative to control. It is filed as cell-based.

In data set [12] the test system is Mus musculus. The data set is described as follows: Antinociceptive activity in TREK1 deficient C57Bl/6J mouse assessed as increase in thermal-stimulus induced paw withdrawal latency at 60 mg/kg, sc measured after 45 mins by hot plate method relative to control. It is filed as functional. The essentials: as §1
In data set [13] the test system is Mus musculus. The data set can be described thus: Antinociceptive activity in CD1 mouse assessed as increase in thermal-stimulus induced paw withdrawal latency at 60 mg/kg, sc measured after 45 mins by hot plate method relative to control. It is filed as functional. In outline: as §2
Data set [14] concerns the target T3, Potassium channel subfamily K member 10 (Homo sapiens) (UniProt P57789).
T3 sequence (whole entry): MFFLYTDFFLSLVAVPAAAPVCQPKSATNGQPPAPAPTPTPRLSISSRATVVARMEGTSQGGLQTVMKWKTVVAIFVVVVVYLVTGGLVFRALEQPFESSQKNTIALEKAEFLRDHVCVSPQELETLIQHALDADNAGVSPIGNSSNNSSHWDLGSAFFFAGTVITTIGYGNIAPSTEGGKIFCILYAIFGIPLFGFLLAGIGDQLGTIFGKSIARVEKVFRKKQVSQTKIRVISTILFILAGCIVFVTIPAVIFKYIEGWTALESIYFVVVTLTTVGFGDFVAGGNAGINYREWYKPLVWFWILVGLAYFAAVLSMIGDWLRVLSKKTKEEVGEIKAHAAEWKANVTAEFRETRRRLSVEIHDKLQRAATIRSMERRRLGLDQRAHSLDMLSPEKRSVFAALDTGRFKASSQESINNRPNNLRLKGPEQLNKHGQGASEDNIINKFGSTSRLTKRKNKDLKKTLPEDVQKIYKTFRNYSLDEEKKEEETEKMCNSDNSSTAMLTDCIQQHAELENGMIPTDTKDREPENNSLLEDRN
The data set is described as follows: Agonist activity at TREK-2 (unknown origin) expressed in HEK293 cells assessed as increase in K+ current at 100 uM measured at +60 mV by whole-cell patch clamp method relative to control. Format: cell-based.

Data set [15] deals with Mus musculus. The data set can be described thus: Antinociceptive activity in wild-type C57Bl/6J mouse assessed as increase in thermal-stimulus induced paw withdrawal latency at 60 mg/kg, sc measured after 45 mins by hot plate method relative to control. Format: functional. In outline: as §1
The nature of data set [16]: Half life in rat liver microsomes at 40 mM in presence of NADPH-cofactor by HPLC analysis. It is filed as ADME, microsome.
In data set [17] the target is T1, Potassium channel subfamily K member 2 (Homo sapiens). The data set can be described thus: Agonist activity at human TREK1 expressed in HEK293 cells assessed as increase in K+ current at 20 uM measured at +60 mV by whole-cell patch clamp method relative to control. It is filed as cell-based. The essentials: as §4
For data set [18], the system named is Liver. The data set is described as follows: Drug metabolism in rat liver microsomes assessed as (E)-2-cyano-3-(1H-indol-2-yl)acrylic acid formation at 40 mM in presence of NADPH-cofactor measured after 24 hrs by HPLC analysis. It is filed as ADME, microsome. The settings on record: 40000 µM. In outline:
as §3

Data set [19] deals with Liver. The data set can be described thus: Drug level in rat liver microsomes treated with at 40 mM (E)-ethyl 2-cyano-3-(1H-indol-2-yl)acrylate measured after 24 hrs by HPLC analysis. Format: ADME, microsome. The settings on record: 40000 µM. In outline: as §3
Data set [20] concerns Liver. The data set can be described thus: Drug metabolism in rat liver microsomes assessed as (E)-2-cyano-3-(furan-3-yl)acrylic acid formation at 40 mM in presence of NADPH-cofactor measured after 24 hrs by HPLC analysis. The note with it: 40000 µM. Format: ADME, microsome. The essentials:
as §3

Data set [21] concerns Liver. The data set can be described thus: Drug level in rat liver microsomes treated with at 40 mM (E)-ethyl 2-cyano-3-(3,4-dihydroxyphenyl)acrylate measured after 24 hrs by HPLC analysis. It is filed as ADME, microsome. The settings on record: 40000 µM. The essentials:
as §3

Chain of Potassium channel subfamily K member 9 (Homo sapiens) (Q9NPC2 whole entry): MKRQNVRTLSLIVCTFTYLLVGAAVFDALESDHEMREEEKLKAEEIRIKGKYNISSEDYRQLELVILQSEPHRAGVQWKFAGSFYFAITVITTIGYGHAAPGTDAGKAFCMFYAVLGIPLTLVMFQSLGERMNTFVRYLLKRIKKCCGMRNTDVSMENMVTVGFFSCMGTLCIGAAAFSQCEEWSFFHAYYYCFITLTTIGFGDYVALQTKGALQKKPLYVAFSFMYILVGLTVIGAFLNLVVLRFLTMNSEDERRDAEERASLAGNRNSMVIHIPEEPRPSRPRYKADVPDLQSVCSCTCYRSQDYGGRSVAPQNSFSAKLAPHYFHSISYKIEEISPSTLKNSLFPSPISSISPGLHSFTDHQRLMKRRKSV

In the case of `N#C/C(=C\c1ccoc1)C(=O)O`, the inhibition in vivo at 10 mg/kg with Mus musculus [1] was found to be 30.7%. In addition, the Activity came out at 121.2% with Mus musculus [2]; 36.6% in the data set on Mus musculus [4]; 56.4% in the data set with Mus musculus [5]; 78.1% with Mus musculus [9]; 19% in the data set on Mus musculus [10]; 75.4% in the data set with Mus musculus [12]. Also, the results for the Activity in the data set with Mus musculus [13] and with Mus musculus [15] were 119.5% and 93.5%, respectively. Also, the fold change (FC) in [3] was 1.43; in [7], 4.53; in data set [8], 1; in [11] it was 1.1; in data set [14], 1.8. For the same molecule, the Drug metabolism result with Liver [6] is “Metabolite_Detected”.
On to `CCOC(=O)/C(C#N)=C/c1cc2ccccc2[nH]1`, for which, in the data set on Mus musculus [1], the inhibition in vivo at 10 mg/kg turned out to be 88.4%. The half-life in data set [16] is below 4 min. Also, the fold change (FC) in data set [17] is 4.71. Moreover, the Activity is recorded as 33.3% in the data set with Mus musculus [5] and 32.7% with Mus musculus [13]. Further, in the data set on Liver [18], the Drug metabolism entry was “Metabolite_Detected”.
With `N#C/C(=C\c1cc2ccccc2[nH]1)C(=O)O`, the inhibition in vivo at 10 mg/kg with Mus musculus [1] was 25.8%. The fold change (FC) in data set [3] came out at 2.44; in data set [7] it was 1.18. Also, the Drug metabolism entry in the data set on Liver [19] was “Metabolite_Detected”.
As to `CCOC(=O)/C(C#N)=C/c1ccoc1`, the inhibition in vivo at 10 mg/kg in the data set with Mus musculus [1] amounted to 55.9%. Further, the half-life in data set [16] was below 4 min. Moreover, in the data set on Liver [20], the Drug metabolism result was “Metabolite_Detected”. For the same molecule, the Activity in the data set on Mus musculus [5] worked out at 28.4%; with Mus musculus [13], 11.9%. The fold change (FC) in data set [7] turned out to be 2.09.
Turning to `N#C/C(=C\c1ccc(O)c(O)c1)C(=O)O`, the fold change (FC) in data set [3] worked out at 1.23; in data set [7] it was 1.5. The figures for the Activity with Mus musculus [5] and in the data set with Mus musculus [13] were 21.4% and 59.4%, respectively. Besides, the Drug metabolism result in the data set on Liver [21] was “Metabolite_Detected”.
